Assay outcomes (PubChem BioAssay)
PLCb3 inh: human PLC-beta3 inhibitors, primary screen, biochemical, fluorescence | inhibition, % at 12.2 µM | Purified PLC-beta3, fluorogenic substrate | 1-phosphatidylinositol 4,5-bisphosphate phosphodiesterase beta-3 (Homo sapiens), Q01970 | actives 0.18% (n = 370,000); in the data active means inhibition above about 11%;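 further: 0% = median of compound wells on plate and 100% = full blocker control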
sPLA2-III inh: human group III sPLA2 inhibitors, primary screen, biochemical, QFRET, BODIPY PC-A2 liposome substrate; Group 3 secretory phospholipase A2 (Homo sapiens), Q9NZ20; QFRET BODIPY PC-A2 liposome hydrolysis, fluorescence; inhibition, % at 12.2 µM; actives 0.56% (n = 370,000); AID 743126, 2013;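 active means inhibition above mean plus 3 SD of compounds lying within the high and low control bounds, cut at about 19% in these data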;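 further: 0% = median of test compound wells and 100% = no enzyme DMSO wells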
Target sequence (Q9NZ20 whole entry, looked up): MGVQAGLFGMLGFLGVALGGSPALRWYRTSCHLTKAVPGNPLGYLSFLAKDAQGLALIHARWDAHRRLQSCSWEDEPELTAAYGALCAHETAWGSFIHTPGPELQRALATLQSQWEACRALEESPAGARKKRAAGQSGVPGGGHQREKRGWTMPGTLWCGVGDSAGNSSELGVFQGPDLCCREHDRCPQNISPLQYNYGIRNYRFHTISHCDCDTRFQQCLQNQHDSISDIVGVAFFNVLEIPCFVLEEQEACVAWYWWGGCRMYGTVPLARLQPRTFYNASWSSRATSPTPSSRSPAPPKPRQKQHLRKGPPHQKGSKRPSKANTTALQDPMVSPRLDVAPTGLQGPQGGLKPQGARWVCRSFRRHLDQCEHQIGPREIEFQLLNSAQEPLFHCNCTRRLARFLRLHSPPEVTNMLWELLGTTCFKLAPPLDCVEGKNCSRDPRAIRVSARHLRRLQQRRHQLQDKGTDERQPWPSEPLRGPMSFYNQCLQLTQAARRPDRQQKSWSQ
Tb MetRS inh: T. brucei MetRS inhibitors, primary screen, biochemical, luminescence. methionyl-tRNA synthetase (Trypanosoma brucei brucei). purified T. brucei MetRS, ATP depletion, Kinase-Glo luminescence. inhibition, % at 11.9 µM. actives 0.4% (n = 360,000);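 active means inhibition above a per-plate cutoff of the control wells' mean inhibition plus 3 SD, cut at about 5.5% in these data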;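 further: 0% = DMSO wells median and 100% = median of wells with control inhibitor compound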
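System: purified T. brucei MetRS enzyme / Detection: Kinase-Glo luciferase luminescence reporting remaining unconsumed ATP / Medium: HEPES buffer with MgCl2, KCl, DTT, spermine, BSA, pyrophosphatase / Replication: singlicate, one well per compound / Evaluation: percent inhibition relative to median high and low control wells / Schedule: 2 h aminoacylation at 25 °C after 15 min preincubation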
PLCg1 inh: PLC-gamma1 enzyme inhibitors, primary screen, biochemical, fluorescence, purified enzyme | 1-phosphatidylinositol 4,5-bisphosphate phosphodiesterase gamma-1 (Homo sapiens), P19174 | inhibition, % at 12.2 µM | actives 0.84% (n = 370,000) | AID 720700, 2013 | fluorogenic substrate; in the data active means inhibition above about 9.5%
TbMetRS confirm: T. brucei MetRS inhibitors, confirmation, biochemical, luminescence; shares compounds with Tb MetRS inh; T. brucei MetRS enzyme, luminescence (ATP depletion); inhibition, % at 11.9 µM; actives 93% (n = 1,400); in the data active means inhibition above about 7%
Jurkat cytotox: Jurkat T cell cytotoxicity, cytotoxicity control for T. brucei MetRS inhibitor project, luminescence, high throughput | actives 12% (n = 1,400) | shares compounds with Tb MetRS inh | Jurkat cells viability, ATP luminescence | inhibition, % at 8.3 µM; in the data active means inhibition above about 15%;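 further: 0% = vehicle and 100% = reference inhibitor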
Tb MetRS inh FP: T. brucei MetRS inhibitors, orthogonal assay for T. brucei MetRS inhibitor project, biochemical, fluorescence polarization | purified T. brucei MetRS | shares compounds with Tb MetRS inh | inhibition, % at 11.9 µM | actives 44% (n = 1,400) | AID 651607, 2012; in the data active means inhibition above about 17%;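 further: 0% = vehicle wells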
Active calls of the source: *. Most compounds without a hit are left out; they make up all but 1.9% or so of the library.

Results for N#C/C(=C/c1cccc([N+](=O)[O-])c1)C(=O)Nc1ccccc1O ?
PLCb3 inh: -5; sPLA2-III inh: -39; Tb MetRS inh: -1; PLCg1 inh: 1

How did COCCNC(=O)CSc1ccc(-c2nc3ccccc3[nH]2)cn1 do in these assays?
PLCb3 inh: -42; sPLA2-III inh: -2; Tb MetRS inh: 11*; PLCg1 inh: -24; TbMetRS confirm: 19*; Jurkat cytotox: 2; Tb MetRS inh FP: 0

Results for COc1ccc(OC)c(-n2c(SCC(=O)Nc3cc(C)on3)nnc2-c2c[nH]c3ccccc23)c1 ?
PLCb3 inh: 2; sPLA2-III inh: -25; Tb MetRS inh: 18*; PLCg1 inh: 3; TbMetRS confirm: 25*; Jurkat cytotox: 6; Tb MetRS inh FP: 9

How did CN(C)CC1CCCCC1OC(=O)/C=C/c1ccc(Cl)cc1Cl (stereo not given) do in these assays?
PLCb3 inh: -8; sPLA2-III inh: -3; Tb MetRS inh: 9.0*; PLCg1 inh: -2; TbMetRS confirm: 20*; Jurkat cytotox: 5; Tb MetRS inh FP: 12

How did CC(C)(CO)NC(=O)CCCOc1ccc(Cl)cc1Cl do in these assays?
PLCb3 inh: 1; sPLA2-III inh: 5; Tb MetRS inh: 11*; PLCg1 inh: 3; TbMetRS confirm: 13*; Jurkat cytotox: 4; Tb MetRS inh FP: 7

Results for COc1ccccc1-c1cnc(C(O)c2cc(Cl)cc(Cl)c2)[nH]1 (stereo not given) ?
PLCb3 inh: -4; sPLA2-III inh: -14; Tb MetRS inh: 67*; PLCg1 inh: -3; TbMetRS confirm: 88*; Jurkat cytotox: 3; Tb MetRS inh FP: 69*

What do the screens show for `NS(=O)(=O)c1ccc(NC(=O)c2c(F)cccc2Cl)cc1`?
PLCb3 inh: -1; sPLA2-III inh: -5; Tb MetRS inh: 7.9*; PLCg1 inh: 2; TbMetRS confirm: 4; Jurkat cytotox: -4; Tb MetRS inh FP: 1

How did O=C(OC12CCCN(C1)/C(=C/c1ccncc1)C2)c1cccc(F)c1 (stereo not given) do in these assays?
PLCb3 inh: -9; sPLA2-III inh: 1; PLCg1 inh: -10

How did COC(=O)C1=C(C)N(Cc2ccccc2)C(=S)N[C@H]1c1ccc(Br)cc1 do in these assays?
PLCb3 inh: -3; sPLA2-III inh: 5; Tb MetRS inh: 0; PLCg1 inh: 1

How did Cn1c(SCC(=O)NCc2ccco2)nnc1-c1c[nH]c2ccccc12 do in these assays?
PLCb3 inh: 3; sPLA2-III inh: -4; Tb MetRS inh: 1; PLCg1 inh: 0

Results for COc1ccc(C)c(NC(=O)[C@@H]2CCCN2S(=O)(=O)c2cccc3cccnc23)c1 ?
PLCb3 inh: 0; sPLA2-III inh: 1; PLCg1 inh: 2

What do the screens show for `c1ccc(CCNc2ccnc3cc4ccccc4cc23)cc1`?
PLCb3 inh: inactive; sPLA2-III inh: -22; Tb MetRS inh: 84*; PLCg1 inh: inactive; TbMetRS confirm: 92*; Jurkat cytotox: 81*; Tb MetRS inh FP: 83*

Results for Cc1cccc(NS(=O)(=O)c2c(C)[nH]c(C)c2C(=O)N2CCCC2)c1 ?
PLCb3 inh: -8; sPLA2-III inh: 7; Tb MetRS inh: 26*; PLCg1 inh: -1; TbMetRS confirm: 55*; Jurkat cytotox: -8; Tb MetRS inh FP: 20*

How did Cc1ccc(C(=O)N(C)[C@H]2C[C@H]3c4[nH]c5c(-c6ccccc6)cccc5c4CCN3C(=O)[C@H]2[C@H](C)O)cc1 do in these assays?
PLCb3 inh: -92; sPLA2-III inh: -3; PLCg1 inh: -71

Results for COc1cccc(NC(=O)CN(C)CC(=O)Nc2ccc(Br)cc2)c1 ?
PLCb3 inh: -4; sPLA2-III inh: -9; Tb MetRS inh: 11*; PLCg1 inh: 4; TbMetRS confirm: 20*; Jurkat cytotox: 3; Tb MetRS inh FP: 23*

What do the screens show for `Cc1ccc(NC2=C(Cl)C(=O)OC2OC(C)C)cc1` (stereo not given)?
PLCb3 inh: 3; sPLA2-III inh: 4; Tb MetRS inh: 0; PLCg1 inh: 4

Results for CCCN1CN(Cc2ccco2)c2nc3ccccc3n2C1 ?
PLCb3 inh: -1; sPLA2-III inh: 7; Tb MetRS inh: 20*; PLCg1 inh: -1; TbMetRS confirm: 17*; Jurkat cytotox: 9; Tb MetRS inh FP: 11

How did Brc1ccc(OCc2nc3ccccc3[nH]2)cc1 do in these assays?
PLCb3 inh: -2; sPLA2-III inh: -2; Tb MetRS inh: 10*; PLCg1 inh: 0; TbMetRS confirm: 16*; Jurkat cytotox: 0; Tb MetRS inh FP: 9

What do the screens show for `Cc1ccc(C(=O)N[C@H](C(=O)OCc2nnc(-c3ccccc3)o2)C(C)C)cc1`?
PLCb3 inh: -6; sPLA2-III inh: -7; Tb MetRS inh: 0; PLCg1 inh: -1

How did Cc1ccc(C(C)C)c(OCc2n[nH]c(=S)o2)c1 do in these assays?
PLCb3 inh: -3; sPLA2-III inh: 3; Tb MetRS inh: 0; PLCg1 inh: 0

What do the screens show for `C=CCn1c(-c2csc(-c3ccccc3)n2)n[nH]c1=S`?
PLCb3 inh: -1; sPLA2-III inh: 18; Tb MetRS inh: 0; PLCg1 inh: 8

What do the screens show for `CCN1CCCC1Cn1cnc2c([nH]c3ccc(Cl)cc32)c1=O` (stereo not given)?
PLCb3 inh: -11; sPLA2-III inh: -2; Tb MetRS inh: 10*; PLCg1 inh: -14; TbMetRS confirm: 14*; Jurkat cytotox: 0; Tb MetRS inh FP: 14

How did C[C@H](O)[C@@H]1CN2CCc3c([nH]c4ccccc34)[C@@H]2C[C@@H]1N(C)C(=O)Nc1cc(Cl)cc(Cl)c1 do in these assays?
PLCb3 inh: -256; sPLA2-III inh: -11; Tb MetRS inh: 29*; PLCg1 inh: -167; TbMetRS confirm: 58*; Jurkat cytotox: 9; Tb MetRS inh FP: 37*

Results for CC(=O)c1c[nH]c(C(=O)NCc2cccc(C(F)(F)F)c2)c1 ?
PLCb3 inh: -3; sPLA2-III inh: -4; Tb MetRS inh: 92*; PLCg1 inh: 2; TbMetRS confirm: 94*; Jurkat cytotox: 0; Tb MetRS inh FP: 78*

How did Cc1ccc(NS(=O)(=O)c2c(C)[nH]c(C)c2C(=O)N2CCCC2)cc1 do in these assays?
PLCb3 inh: -8; sPLA2-III inh: 5; Tb MetRS inh: -1; PLCg1 inh: -1

Results for CCCCNC(=S)NNC(=O)c1c(Cl)c(C)nn1C ?
PLCb3 inh: 3; sPLA2-III inh: 5; Tb MetRS inh: 0; PLCg1 inh: -1
